Autophagy mod: autophagy modulators in MEF cells, primary screen, imaging, high-content, MEF GFP-LC3. MEF GFP-LC3 puncta imaging; test concentration mostly 10 µM. calls only at 10 µM (by protocol). hit rate 0.98% among 190,000. AID 463193, 2010;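 active means percentage of spot-positive cells more than 3 SD above its plate mean, without a fluorescence outlier flag or 80% toxicity; inconclusive means no clear call, values can overlap the other calls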
Dynein cargo inh: inhibitors of GR-EGFP nuclear translocation, primary screen, dynein cargo transport inhibitor project, imaging, high-content, 3617.4 mouse cells; test concentration mostly 20 µM; stimulated with dexamethasone, 1 µM; active compounds read low; z-score, hits read low; hit rate 0.47% among 220,000;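 active means plate z-score of nuclear minus cytoplasmic receptor signal below a set negative limit, without overly bright fluorescence or cell loss, cut at about -3.5 in these data, passing the limit was not always enough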;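 further: z-score of nuclear minus cytoplasmic ring GR-EGFP intensity difference per well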
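Buffer or medium: tet-free, stripped-serum medium; reagent: dexamethasone at 1.0 µM final, 30 min; incubation: 48 h induction, 1 h compound, 30 min dex at 37 °C; measured by: formaldehyde fixation, Hoechst nuclear stain, 10x automated fluorescence imaging; read-out: nuclear-to-cytoplasmic GR-EGFP distribution per well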
CHOP inhibitor: inhibitors of CHOP promoter induction, primary screen, cell-based, unfolded protein response, luciferase reporter | CHO-K1 CHOP-promoter luciferase, tunicamycin-induced, 15-18 h | hit rate 3.8% among 220,000 | AID 2732, 2010 | inhibition, % at 10 µM;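 active means compounds that reduced the stress-induced luciferase reporter signal by more than about 70% of percent inhibition, limit read from the data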
b-catenin transl: modulators of beta-catenin nuclear translocation, primary screen, imaging, HeLa cells, immunofluorescence, high-content; nuclear translocation activity, % at 5 µM; hit rate 0.3% among 190,000;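 active means nuclear translocation activity above 50% at 5 µM, with a well cell count of 50 or more; inconclusive means wells under 50 cells across six images, flagged as toxic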;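 further: per-cell ratio of nuclear to cytoplasmic median beta-catenin stain intensity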
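Signal – beta-catenin immunofluorescence imaging with DAPI · Test system – human HeLa cell line · Dosing – 5 µM primary single dose, 0.1% DMSO, 0.02–20 µM confirmation series · Measure – % activation, nuclear-to-cytoplasmic median beta-catenin signal ratio per cell · Incubation – 24 h compound exposure at 37°C, 5% CO2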
L major viab: Leishmania major promastigote growth inhibition, primary screen. Leishmania major promastigotes, resazurin fluorescence viability. inhibition, % at 10 µM. hit rate 9% among 200,000. AID 1063, 2008; in the data active means inhibition above about 50%;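 further: promastigotes grown with compound for 44 hours at 28 °C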
MT stabilizer: microtubule stabilizers in HeLa cells, primary screen, imaging, high-content imaging; HeLa tubulin immunostaining HCS, 24 h; share of cells brighter than vehicle mean+2SD; % tubulin-high responders, % at 10 µM; hit rate 0.83% among 200,000;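 active means plate Z-score above 3 for both tubulin-high and condensed-nucleus cell shares, with cell loss under 80%, at 10 µM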;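 further: anti alpha tubulin signal scored within the nucleus-defined area of each cell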
Dynein confirm: dynein cargo transport inhibitors, GR-EGFP translocation, confirmation, imaging, high-content imaging, GR-EGFP cells. 3617.4 GR-EGFP nuclear translocation imaging, dexamethasone-induced. calls only at 20 µM. hit rate 69% among 1,000. shares compounds with Dynein cargo inh;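 active means inhibition of receptor movement into the nucleus at or above a set limit in both runs, with normal cell brightness and cell count; inconclusive means limit reached in only one run, brightness and count normal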;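 further: dexamethasone at 1 µM final in well for 30 min; nuclear minus cytoplasmic GR-EGFP mean intensity difference in channel 2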
Hits are given with their value. This is a sample that favours compounds with a hit; in the whole collection about 12% have one here.

For COc1ccc(NC(=S)N(CCCN2CCOCC2)Cc2ccco2)cc1 the results were Autophagy mod inactive, Dynein cargo inh inactive, CHOP inhibitor inactive, L major viab inactive and MT stabilizer inactive.
Cc1ccc(C2CC(=O)C(C=NCCN3CCN(C(=S)Nc4ccc(F)cc4)CC3)=C(O)C2)cc1 (stereo unspecified) was read as Autophagy mod inactive, Dynein cargo inh inactive, CHOP inhibitor inactive, b-catenin transl inactive, L major viab inactive and MT stabilizer inactive.
Screening CC1(C)CC(=O)c2c(nc3ccccc3c2N)C1 returned Autophagy mod inactive, Dynein cargo inh inactive, CHOP inhibitor inactive, b-catenin transl inactive, L major viab inactive and MT stabilizer inactive.
`CC(=O)OCCNc1cc(SCc2ccco2)c2nonc2c1[N+](=O)[O-]` gave Autophagy mod inactive, Dynein cargo inh -5.8, CHOP inhibitor inactive, b-catenin transl inactive, L major viab inactive, MT stabilizer inactive and Dynein confirm active.
For Cc1cc(OC(=O)c2ccc(S(=O)(=O)N3CCOCC3)cc2)c([N+](=O)[O-])c(=O)[nH]1 the results were Autophagy mod inactive, Dynein cargo inh inactive, CHOP inhibitor inactive, b-catenin transl inactive, L major viab inactive and MT stabilizer inactive.
O=C(CCl)Nc1ccc(N2CCCCCC2)cc1 was read as Autophagy mod inactive, Dynein cargo inh -6, CHOP inhibitor inactive, b-catenin transl inactive, L major viab 99, MT stabilizer inactive and Dynein confirm active.
CC(C)C[C@H](N)c1nnc(S(=O)(=O)Cc2cccc(F)c2)o1 was read as Autophagy mod inactive, Dynein cargo inh -4.9, CHOP inhibitor inactive, b-catenin transl inactive, L major viab inactive, MT stabilizer inactive and Dynein confirm active.
Screening O=C(CCl)Nc1ccc(-c2ccccc2)cc1 returned Autophagy mod inactive, Dynein cargo inh -5.4, CHOP inhibitor inactive, b-catenin transl inactive, L major viab 79, MT stabilizer inactive and Dynein confirm active.
`O=C1C=CC(=O)N1CCNc1ncc(C(F)(F)F)cc1Cl` gave Autophagy mod inactive, Dynein cargo inh -5.5, CHOP inhibitor inactive, b-catenin transl inactive, L major viab inactive, MT stabilizer inactive and Dynein confirm active.
For Cc1nnc(SCC(=O)NCCc2ccccc2)[nH]c1=O the results were Autophagy mod inactive, Dynein cargo inh inactive, L major viab inactive and MT stabilizer inactive.
Screening Cc1cc(C)nc(Sc2ncnc(N)c2[N+](=O)[O-])n1 returned Autophagy mod inactive, Dynein cargo inh -5.4, CHOP inhibitor 102, b-catenin transl inactive, L major viab 58, MT stabilizer inactive and Dynein confirm inconclusive.
Screening Cn1cccc1/C=N\NC(=O)Cc1ccc(Br)c2ccccc12 returned Autophagy mod inactive, Dynein cargo inh inactive, CHOP inhibitor inactive, L major viab inactive and MT stabilizer inactive.
Screening CN(C)c1ccc(/C=C/C(=O)c2cccc(Br)c2)cc1 returned Autophagy mod active, Dynein cargo inh inactive, CHOP inhibitor inactive, b-catenin transl inactive, L major viab inactive, MT stabilizer 14 and Dynein confirm active.
Screening CCOC(=O)c1sc(N(Cc2ccccc2)C(=O)CSc2nnc(C3CC3)n2N)nc1C returned Autophagy mod inactive, Dynein cargo inh inactive, CHOP inhibitor inactive, b-catenin transl inactive, L major viab inactive and MT stabilizer inactive.
`N#Cc1cc(-c2ccccc2)nc(Oc2ccc(Cl)cc2)n1` gave Autophagy mod inactive, Dynein cargo inh -4.3, CHOP inhibitor 71, b-catenin transl inactive, L major viab 77, MT stabilizer inactive and Dynein confirm active.
Screening COC(=O)c1cn(NC(=O)c2cc([N+](=O)[O-])ccc2F)c(=O)c2ccccc12 returned Autophagy mod inactive, Dynein cargo inh -3.9, CHOP inhibitor inactive, b-catenin transl inactive, L major viab inactive, MT stabilizer inactive and Dynein confirm active.
For Cc1cccc(NC(=O)Cc2nnc(NC(=O)Nc3ccccc3F)s2)c1 the results were Autophagy mod inactive, Dynein cargo inh inactive, CHOP inhibitor inactive, b-catenin transl inactive, L major viab inactive and MT stabilizer inactive.
For CC1=NN(C(N)=S)C(=O)C1N=Nc1ccccc1C (stereo unspecified) the results were Autophagy mod inactive, Dynein cargo inh inactive, CHOP inhibitor inactive, b-catenin transl inactive, L major viab inactive and MT stabilizer inactive.
For COc1ccc2nc(N3CCCC3)c(C#N)cc2c1 the results were Autophagy mod inactive, Dynein cargo inh -4.2, CHOP inhibitor inactive, L major viab inactive, MT stabilizer inactive and Dynein confirm inactive.
Screening CCN(CC(=O)Nc1c(C(=O)OC)[nH]c2ccc(C)cc12)c1ccc2c(c1)OCO2 returned Autophagy mod inactive, Dynein cargo inh inactive, CHOP inhibitor inactive, b-catenin transl inactive, L major viab inactive and MT stabilizer inactive.
For Cn1ccnc1Sc1cc(NCCCO)c([N+](=O)[O-])c2nonc12 the results were Autophagy mod inactive, Dynein cargo inh -4.9, CHOP inhibitor 96, b-catenin transl inactive, L major viab inactive, MT stabilizer inactive and Dynein confirm active.
`COc1ccc(OC)c(NC(=O)C(=O)NNC(=O)c2cccs2)c1` gave Autophagy mod inactive, Dynein cargo inh inactive, CHOP inhibitor inactive, b-catenin transl inactive, L major viab inactive and MT stabilizer inactive.
CCC(=O)Nc1cccc(C(=O)/C=C/c2ccc(F)cc2)c1 was read as Autophagy mod inactive, Dynein cargo inh -4.8, CHOP inhibitor inactive, b-catenin transl inactive, L major viab 100, MT stabilizer inactive and Dynein confirm active.
`COc1ccccc1NS(=O)(=O)c1cc([N+](=O)[O-])ccc1N/N=C/c1c(C)[nH]c2ccccc12` gave Autophagy mod inactive, Dynein cargo inh inactive, CHOP inhibitor 84, b-catenin transl inactive, L major viab inactive, MT stabilizer inactive and Dynein confirm inactive.
`Cc1cc(SCC(=O)NN)c2cc(Br)ccc2n1` gave Dynein cargo inh inactive, CHOP inhibitor inactive and b-catenin transl inactive.
Screening CCN1C/C(=C/c2cccc([N+](=O)[O-])c2)C(=O)/C(=C/c2cccc([N+](=O)[O-])c2)C1 returned Autophagy mod inactive, Dynein cargo inh -4, CHOP inhibitor 111, b-catenin transl inactive, L major viab 100, MT stabilizer 42 and Dynein confirm active.
`CCn1c(Cl)c(C=O)s/c1=N\S(=O)(=O)c1ccccc1` gave Dynein cargo inh -7, CHOP inhibitor 105, b-catenin transl inactive and Dynein confirm active.
COc1cccc(F)c1C(C[N+](=O)[O-])c1c(N)n(C)c(=O)n(C)c1=O (stereo unspecified) was read as Dynein cargo inh -3.6, CHOP inhibitor inactive, b-catenin transl inactive and Dynein confirm active.
